Experimental data taken from paper PMC5292677 (Leukemia, 2016).
Values joined by “and” are separate entries in the source; they are usually repeats but may differ in a detail not shown here. Equal values may be shown once. “Also recorded” adds a separate entry of the source.

Key:
JAK2 = conditions: cited from earlier work
[1] = system: patients with myelofibrosis; experiment: Splenic response by palpation; type: in vivo, human
In short: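 Spleen size was measured by palpation and response scored by IWG-MRT criteria. Assessments fell on Day 1 of Cycles 2, 3 and 4, then every 3 cycles, during daily oral dosing in continuous 28-day cycles. Analysis covered patients who completed ≥1 cycle and had baseline splenomegaly ≥5 cm.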

[2] = system: patients with myelofibrosis; experiment: Hemoglobin/platelet response and transfusion status; type: in vivo, human
In short: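 Oral test compound was given QD or BID in continuous 28-day cycles. Hematologic response was scored by IWG-MRT criteria on Day 1 of Cycles 2, 3 and 4, then every 3 cycles. Transfusion dependence was defined as ≥6 units packed red cells in any rolling 12-week interval. Patients without transfusion in the 12 weeks before entry were classed transfusion-free at baseline.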

cytokines = experiment: PD: plasma biomarkers; type: in vivo, human
In short: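 Predose plasma was drawn on Day 1 of Cycles 1–4. Eighty-eight cytokines/proteins were quantified on a multiplexed HumanMAP v2.0 panel. Analysis covered patients with ≥1 dose, a baseline value and ≥1 evaluable post-baseline sample.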

Plasma pharmacokinetics = type: in vivo, human
In short: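 Plasma was sampled on Days 1, 8 and 29: predose and ~0.5, 1, 2, 3, 4, 6 and 8 h after oral dosing, plus 24 h on Days 1 and 29. Test compound was measured by LC-MS/MS (LLOQ 1 ng/ml). For BID regimens, AUC0–24 was taken as twice AUC0–12. Analysis covered patients with ≥1 evaluable profile.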

[3] = system: JAK2^V617F-driven mouse model; conditions: cited from earlier work
[4] = system: patients with myelofibrosis; experiment: Bone marrow fibrosis grade; type: in vivo, human
In short: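 Adults with myelofibrosis took the oral test compound once or twice daily in continuous 28-day cycles. Bone marrow biopsies were taken at screening (within 28 days before first dose), on Day 1 of Cycle 4, then every 3 cycles, and read at each site. Fibrosis was graded 0–3 and categorized against baseline as improved ≥1 grade, stable, or worsened ≥1 grade.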

[5] = 36 evaluable patients, all cohorts
[6] = individual patient with BMF improvement after 3 cycles, 125 mg QD
[7] = individual patients with BMF improvement after 3 cycles, 300 mg QD
[8] = patients without BMF improvement after 3 cycles (n=19)
[9] = 21 patients, doses ⩾300 mg QD, following 4 cycles

C[C@H](Nc1cc(-c2cnn(C)c2)cc(Nc2cnccn2)n1)c1ccc(F)cc1 [NS-018]
Selectivity for JAK2 over JAK1 (JAK2): specificity of this agent for JAK2 over JAK1 | Median inhibitory concentration (JAK2; in vitro kinase assay): subnanomolar range | Median (range) cycles to splenic reduction ⩾50% ([1]; 100 mg BID): 7.5 (3–12) cycles | Median (range) cycles to splenic reduction ⩾50% ([1]; 200 mg BID): 1 cycles | Median (range) cycles to splenic reduction ⩾50% ([1]; 200 mg QD): 3 cycles | Median (range) cycles to splenic reduction ⩾50% ([1]; 250 mg BID): 3 cycles | Median (range) cycles to splenic reduction ⩾50% ([1]; 300 mg BID): 1 cycles | Median (range) cycles to splenic reduction ⩾50% ([1]; 300 mg QD): 2 (1–8) cycles | Median (range) cycles to splenic reduction ⩾50% ([1]; 400 mg BID): 1.5 (1–2) cycles | Median (range) cycles to splenic reduction ⩾50% ([1]; 400 mg QD): 1 cycles | Patients achieving ⩾50% reduction in palpable spleen size [1, 5]: 56% | Patients with splenic reduction of 100% [1, 5]: 31% | Patients with 100% splenic reduction ([1]; JAK2^V617F-negative responders): 3 patients | Median duration of splenic response (range) ([1]; all cohorts): 5.5 (1–24) cycles | Median (range) cycles to splenic reduction ⩾50% ([1]; all dose cohorts): 1 (1–12) cycles | Patients achieving ⩾50% reduction in spleen size ([1]; baseline spleen >10 cm): 15 patients | Patients attaining 100% reduction in spleen size ([1]; baseline spleen ⩽10 cm): 5 patients | Patients achieving ⩾50% reduction in palpable spleen size ([1]; evaluable patients with prior JAK2 inhibitor treatment): 47% | Patients achieving ⩾50% reduction in palpable spleen size ([1]; evaluable patients with the JAK2^V617F mutation): 50% | Median (range) cycles to splenic reduction ⩾50% ([1]; prior JAK2 inhibitor treatment): 2 (1–12) cycles | Patients with 100% splenic reduction ([1]; responders with the JAK2^V617F mutation): 8 patients | Hemoglobin IWG-MRT clinical improvement ([2]; all cohorts): 4 patients | Hemoglobin improvement (⩾20 g/l increase) ([2]; all cohorts): 11 patients | Platelet IWG-MRT clinical improvement ([2]; all cohorts): 1 patients | Platelet improvement (100% increase) ([2]; all cohorts): 2 patients | Increase in Hb of ⩾20 g/l ([2]; individual patient with BMF improvement after 3 cycles, 75 mg QD): ✓ (not CI) | 100% increase in Plt count [2, 6]: ✓ (CI) | Increase in Hb of ⩾20 g/l [2, 6]: ✓ (not CI) | Increase in Hb of ⩾20 g/l ([2]; individual patients with BMF improvement after 3 cycles, 300 mg BID): ✓ (CI) | 100% increase in Plt count [2, 7]: ✓ (not CI) | Increase in Hb of ⩾20 g/l [2, 7]: ✓ (CI) | Increase in Hb of ⩾20 g/l ([2]; individual patients with BMF improvement after 3 cycles, 400 mg BID): ✓ (not CI) | Patients achieving transfusion independence ([2]; of the 10 patients transfusion dependent at baseline): 3 patients | Hemoglobin responses [2, 8]: 2 responses | Platelet responses [2, 8]: no platelet responses | B2M, CRP, IL-18, myeloperoxidase and TNFR2 plasma levels (cytokines; [9]): Dose-dependent downregulation | Erythropoietin, leptin and eotaxin-1 plasma levels (cytokines; [9]): dose-dependent upregulation | Tumor necrosis factor-α and IL-6 levels (cytokines; after 4 weeks of treatment): unchanged | Time to maximum plasma concentration (Cmax) (Plasma pharmacokinetics; Day 8, postdosing, all dose cohorts, oral): 1 to 2 h | Dose proportionality of systemic exposure (Plasma pharmacokinetics; based on Cmax on Day 8): approximately dose proportional | Drug accumulation with multiple dosing (Plasma pharmacokinetics; exposure Days 8 vs 29): did not accumulate; also recorded: no evidence of drug accumulation | half-life (Plasma pharmacokinetics; human, plasma, po): 2 to 5 h | Splenomegaly ([3]; JAK2^V617F-driven mouse model): reduced splenomegaly | Leukocytosis, BMF and survival ([3]; murine model): Improvements | Peripheral blood erythrocyte or platelet counts ([3]; murine model): without reducing | Patients with improvement of ⩾1 BMF grade ([4]; after 3 cycles, 30 evaluable patients): 37% | Patients with unchanged BMF grade ([4]; after Cycle 3, 30 evaluable patients): 53% | Patients with BMF worsening ([4]; at completion of Cycle 3, 30 evaluable patients): 10% | Duration of BMF grade change ([4]; individual patient, 75 mg QD): 3 cycles | Duration of BMF grade change ([4]; individual patient, 125 mg QD): 12 cycles | Duration of BMF grade change ([4]; individual patient, 250 mg BID): 2 cycles | Duration of BMF grade change ([4]; individual patient, 400 mg QD): 6 cycles | Duration of BMF grade change ([4]; individual patients, 300 mg BID): 2 cycles and 1 cycles | Duration of BMF grade change ([4]; individual patients, 300 mg QD): 3 cycles and 39 cycles and 9 cycles | Duration of BMF grade change ([4]; individual patients, 400 mg BID): 1 cycles and 12 cycles | Patients with BMF improvement maintained for >12 weeks ([4]; of the 11 improved after 3 cycles): 5 patients | Patients achieving BMF improvement from baseline later in the study ([4]; of those with unchanged BMF grade after Cycle 3): 6 patients
